Assay results as given in ChEMBL document CHEMBL4680084, “New β-Lactam Derivatives Modulate Cell Adhesion and Signaling Mediated by RGD-Binding and Leukocyte Integrins” (J Med Chem, 2016).

Columns and labels:
[1] = target: T1, Integrin alpha-V/beta-5 (Homo sapiens, UniProt P06756+P18084); test: Agonist activity at alphaVbeta5 in human MCF7 cells assessed as increase in cell adhesion to fibrinogen pre-incubated for 30 mins before fibrinogen and further incubated for 1 hr by nitrophenyl-N-acetyl-beta-D-glucosaminide substrate based chromogenic assay
Method in brief: (§1)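 Compound or methanol vehicle pre-incubated with cells for 30 min at room temperature. Cells then plated on wells coated overnight at 4 °C with fibronectin 10 µg/mL (SK-MEL-24, K562, HT-29) or fibrinogen 10 µg/mL (MCF7, HEL). Seeding was 50,000 cells/well, or 100000 for HEL. Adhesion ran 1 h at room temperature. Wells washed with 1% BSA/PBS. Adherent cells read by hexosaminidase substrate, absorbance 405 nm. Quadruplicate, at least three repeats.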

[2] = target: T1, Integrin alpha-V/beta-5; test: Antagonist activity at alphaVbeta5 in human MCF7 cells assessed as reduction in cell adhesion to fibrinogen pre-incubated for 30 mins before fibrinogen and further incubated for 1 hr by nitrophenyl-N-acetyl-beta-D-glucosaminide substrate based chromogenic assay
Method in brief: (§2)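 Compound or methanol vehicle pre-incubated with cells for 30 min at room temperature. Cells then plated on wells coated overnight at 4 °C with fibronectin 10 µg/mL (SK-MEL-24, K562, HT-29) or fibrinogen 10 µg/mL (MCF7, HEL). Seeding was 50,000 cells/well, or 100000 for HEL. Adhesion ran 1 h at room temperature. Wells washed with 1% BSA/PBS. Quadruplicate, at least three repeats.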

[3] = target: T2, Integrin alpha-4/beta-1 (Homo sapiens, UniProt P05556+P13612); test: Antagonist activity at alpha4beta1 in human Jurkat E6.1 cells assessed as reduction in exposure of HUTS-21 epitope measured by mAb binding; type: cell-based; conditions: filed as antagonist
Method in brief: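 Jurkat E6.1 cells at 10⁶/mL in 1% BSA/HBSS incubated 30 min at 37 °C with compound. PE-labelled HUTS-21 mAb then added for 45 min at room temperature. Cells washed, 10,000 analysed by flow cytometry. MFI corrected to isotype control set to 0. Four independent experiments in duplicate.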

[4] = target: T3, Integrin alpha-5/beta-1 (Homo sapiens, UniProt P05556+P08648); test: Antagonist activity at alpha5beta1 in human K562 cells assessed as reduction in cell adhesion to fibronectin pre-incubated for 30 mins before fibronectin and further incubated for 1 hr by nitrophenyl-N-acetyl-beta-D-glucosaminide substrate based chromogenic assay; method in brief: as §1
[5] = target: T4, Integrin alpha-V/beta-3 (Homo sapiens, UniProt P05106+P06756); test: Antagonist activity at alphaVbeta3 in human SK-MEL-24 cells assessed as reduction in cell adhesion to fibronectin pre-incubated for 30 mins before fibronectin and further incubated for 1 hr by nitrophenyl-N-acetyl-beta-D-glucosaminide substrate based chromogenic assay; method in brief: as §2
[6] = target: T4, Integrin alpha-V/beta-3; test: Inhibition of fibronectin binding to human recombinant alphaVbeta3 expressed in HEK293 cells incubated for 1 hr by […] competitive solid-phase binding assay; type: cell-based
[7] = system: SK-MEL-24; test: Toxicity in human SK-MEL-24 cells assessed as induction of cell necrosis and/or apoptosis incubated for 3 hrs by annexin V-PE and 7-AAD staining based by flow cytometry; conditions: sk-mel-24, 3 h
Method in brief: (§3)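 After 3 h incubation, cells resuspended in complete medium and stained with annexin V-PE/7-AAD reagent for 20 min at room temperature in the dark. Flow cytometry sorted cells into viable, early apoptotic and late apoptotic/necrotic populations.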

[8] = system: HT-29; test: Toxicity in human HT-29 cells assessed as induction of cell necrosis and/or apoptosis incubated for 3 hrs by annexin V-PE and 7-AAD staining based by flow cytometry; conditions: ht-29, 3 h; method in brief: as §3
[9] = target: T5, Integrin alpha-IIb/beta-3 (Homo sapiens, UniProt P05106+P08514); test: Agonist activity at alpha2bbeta3 in human HEL cells assessed as increase in cell adhesion to fibrinogen pre-incubated for 30 mins before fibrinogen and further incubated for 1 hr by nitrophenyl-N-acetyl-beta-D-glucosaminide substrate based chromogenic assay; method in brief: as §2
[10] = target: T4, Integrin alpha-V/beta-3; test: Agonist activity at alphaVbeta3 in human SK-MEL-24 cells assessed as increase in cell adhesion to fibronectin pre-incubated for 30 mins before fibronectin and further incubated for 1 hr by nitrophenyl-N-acetyl-beta-D-glucosaminide substrate based chromogenic assay; method in brief: as §1
[11] = target: T6, Integrin alpha-V/beta-6 (Homo sapiens, UniProt P06756+P18564); test: Agonist activity at alphaVbeta6 in human HT-29 cells assessed as increase in cell adhesion to fibronectin pre-incubated for 30 mins before fibronectin and further incubated for 1 hr by nitrophenyl-N-acetyl-beta-D-glucosaminide substrate based chromogenic assay; method in brief: as §1
[12] = target: T7, Integrin alpha-L/beta-2 (LFA-1) (Homo sapiens, UniProt P05107+P20701); test: Agonist activity at alphaLbeta2 in human Jurkat E6.1 cells assessed as increase in cell adhesion to ICAM1 pre-incubated for 30 mins before ICAM1 and further incubated for 30 mins by […]; type: cell-based
Method in brief: (§4)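 Jurkat E6.1 cells labelled with CellTracker green CMFDA (12.5 µM, 30 min, 37 °C), washed, then pre-incubated 30 min at 37 °C with compound or methanol. Plated at 500,000/well on VCAM-1 (α4β1) or ICAM-1 (αLβ2) coated wells (5 µg/mL) for 30 min at 37 °C. Cells lysed in 0.5% Triton X-100; fluorescence read Ex485/Em535. Quadruplicate, at least three repeats.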

[13] = target: T2, Integrin alpha-4/beta-1; test: Antagonist activity at alpha4beta1 in human Jurkat E6.1 cells assessed as reduction in VCAM-1 induced ERK1/2 phosphorylation at 1 to 100 nM by Western blot analysis; type: cell-based; conditions: filed as antagonist, dose 1-100 nM
[14] = target: T5, Integrin alpha-IIb/beta-3; test: Antagonist activity at alpha2bbeta3 in human HEL cells assessed as reduction in cell adhesion to fibrinogen pre-incubated for 30 mins before fibrinogen and further incubated for 1 hr by nitrophenyl-N-acetyl-beta-D-glucosaminide substrate based chromogenic assay; method in brief: as §2
[15] = target: T2, Integrin alpha-4/beta-1; test: Inhibition of fibronectin binding to […] isolated from human Jurkat E6.1 cells incubated for 1 hr by scintillation-proximity assay based competitive solid-phase binding assay; type: tissue-based
[16] = target: T5, Integrin alpha-IIb/beta-3; test: Inhibition of fibrinogen binding to alpha2bbeta3 isolated from human HEL cells incubated for 1 hr by […] competitive solid-phase binding assay
[17] = target: T3, Integrin alpha-5/beta-1; test: Inhibition of fibronectin binding to alpha5beta1 isolated from human K562 cells incubated for 1 hr by […] competitive solid-phase binding assay; type: tissue-based
Method in brief: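 Plates coated overnight at 4 °C in carbonate buffer pH 9.6 with fibronectin 0.5 µg/mL (αvβ3, αvβ6, α5β1), fibrinogen 10 µg/mL (αIIbβ3, αvβ5) or ICAM-1 (αLβ2). Blocked 1 h in buffer containing Ca/Mg/Mn 1 mM each and 1% BSA. Purified integrin (3–10 µg/mL) incubated with compound (10⁻⁴–10⁻¹⁰ M) 1 h at room temperature. Bound integrin detected with primary antibody then AlexaFluor488 secondary, Ex485/Em535. Duplicate, at least three repeats.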

[18] = system: HEL; test: Toxicity in human HEL cells assessed as induction of cell necrosis and/or apoptosis incubated for 3 hrs by annexin V-PE and 7-AAD staining based by flow cytometry; method in brief: as §3
[19] = system: MCF7; test: Toxicity in human MCF7 cells assessed as induction of cell necrosis and/or apoptosis incubated for 3 hrs by annexin V-PE and 7-AAD staining based by flow cytometry; conditions: mcf7, 3 h; method in brief: as §3
[20] = target: T1, Integrin alpha-V/beta-5; test: Inhibition of fibrinogen binding to alphaVbeta5 isolated form human mCf7 cells incubated for 1 hr by […] competitive solid-phase binding assay
[21] = target: T7, Integrin alpha-L/beta-2 (LFA-1); test: Antagonist activity at alphaLbeta2 in human Jurkat E6.1 cells assessed as reduction in cell adhesion to ICAM1 pre-incubated for 30 mins before ICAM1 and further incubated for 30 mins by […]; type: cell-based; method in brief: as §4
[22] = target: T2, Integrin alpha-4/beta-1; test: Antagonist activity at alpha4beta1 in human Jurkat E6.1 cells assessed as reduction in cell adhesion to VCAM1 pre-incubated for 30 mins before VCAM1 and further incubated for 30 mins by […]; type: cell-based
[23] = target: T6, Integrin alpha-V/beta-6; test: Inhibition of fibronectin binding to alphaVbeta6 isolated form human HT-29 cells incubated for 1 hr by […] competitive solid-phase binding assay; type: tissue-based
[24] = system: K562; test: Toxicity in human K562 cells assessed as induction of cell necrosis and/or apoptosis incubated for 3 hrs by annexin V-PE and 7-AAD staining based by flow cytometry; conditions: k562, 3 h; method in brief: as §3
[25] = target: T6, Integrin alpha-V/beta-6; test: Antagonist activity at alphaVbeta6 in human HT-29 cells assessed as reduction in cell adhesion to fibronectin pre-incubated for 30 mins before fibronectin and further incubated for 1 hr by nitrophenyl-N-acetyl-beta-D-glucosaminide substrate based chromogenic assay; method in brief: as §2

SMILES: Nc1ccc(CNC(=O)N2C(=O)C[C@H]2C(=O)O)cc1.O=C(O)C(F)(F)F
- EC50 [1]: > 5 µM
- IC50 [2]: > 5 µM
- Activity [3]: Dose-dependent effect
- IC50 [4]: 525 nM
- IC50 [5]: > 5 µM
- IC50 [6]: > 1000 nM
- Activity [7]: Non-Toxic
- Activity [8]: Non-Toxic
- EC50 [9]: > 5 µM
- EC50 [10]: > 5 µM
- EC50 [11]: > 5 µM
- EC50 [12]: > 5 µM
- Activity [13]: Dose-dependent effect
- IC50 [14]: > 5 µM
- IC50 [15]: 7.6 nM
- IC50 [16]: > 1000 nM
- IC50 [17]: 331 nM
- Activity [18]: Non-Toxic
- Activity [19]: Non-Toxic
- IC50 [20]: > 1000 nM
- IC50 [21]: > 5 µM
- IC50 [22]: 8.8 nM
- IC50 [23]: > 1000 nM
- Activity [24]: Non-Toxic
- IC50 [25]: > 5 µM
